# Measured values taken from ChEMBL document CHEMBL1154783, “Study of 1,4-dihydropyridine structural scaffold: discovery of novel sirtuin activators and inhibitors” (2009).
# Activity calls are given as the source filed them. No cut-off for these calls is given here.
# What was measured:
# [1] = Inhibition of human MSC senescence assessed as appearance of senescence-associated beta-galactosidase positive cells at 50 uM after 48 hrs by optic microscopy relative to control; type: functional; parameters: scale not given: the % may be the effect or the level left
# In short: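 Primary human MSC cultured 30 days (ninth passage), 3 × 10^5 cells/well, treated at 50 μM for 48 h. Cells fixed in 2% formaldehyde/0.2% glutaraldehyde, then stained overnight at 37 °C in pH 6 citrate/phosphate buffer with ferro/ferricyanide and 1 mg/mL X-Gal. Blue cells counted as % of total, with the control set as 100%.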
# [2] = molecular target: T1, NAD-dependent protein deacetylase sirtuin-1 (Homo sapiens) (UniProt Q96EB6); experiment: Inhibition of human SIRT1 expressed in Escherichia coli at 50 uM after 1 hr by fluorescent biochemical assay
# T1 sequence (whole entry): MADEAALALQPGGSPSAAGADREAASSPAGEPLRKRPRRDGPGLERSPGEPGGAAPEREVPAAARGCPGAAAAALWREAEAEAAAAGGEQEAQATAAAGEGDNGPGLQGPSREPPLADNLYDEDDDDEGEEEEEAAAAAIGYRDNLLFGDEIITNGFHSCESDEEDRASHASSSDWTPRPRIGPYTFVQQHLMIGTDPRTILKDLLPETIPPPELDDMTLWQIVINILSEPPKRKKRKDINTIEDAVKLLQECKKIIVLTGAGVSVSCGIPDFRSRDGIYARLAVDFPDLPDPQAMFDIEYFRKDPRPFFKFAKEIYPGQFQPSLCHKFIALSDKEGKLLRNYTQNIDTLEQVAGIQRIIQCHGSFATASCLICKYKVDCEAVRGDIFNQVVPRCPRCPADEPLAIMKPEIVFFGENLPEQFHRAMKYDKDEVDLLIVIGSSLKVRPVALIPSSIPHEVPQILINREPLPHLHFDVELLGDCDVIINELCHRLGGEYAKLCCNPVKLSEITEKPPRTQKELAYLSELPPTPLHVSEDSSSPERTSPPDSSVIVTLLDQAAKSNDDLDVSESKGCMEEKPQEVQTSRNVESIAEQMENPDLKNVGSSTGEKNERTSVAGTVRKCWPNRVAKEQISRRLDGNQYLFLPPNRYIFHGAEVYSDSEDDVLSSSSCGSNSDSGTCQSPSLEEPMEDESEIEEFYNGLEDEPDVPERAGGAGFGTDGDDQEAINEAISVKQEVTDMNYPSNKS
# In short: (§1)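 Fluor de Lys two-step assay with human SIRT1 (full length, 747 aa), SIRT2 (389 aa) or SIRT3 catalytic fragment ([…]), all expressed in E. coli. Enzyme was set at 1 U/well for SIRT1 and 5 U/well for SIRT2/SIRT3. Developer was then added for 15 min at 37 °C. Read at ex 355/em 460 nm, triplicates, background-subtracted, with autofluorescence controls for activators.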
# [3] = molecular target: T2, NAD-dependent protein deacetylase sirtuin-2 (Homo sapiens) (UniProt Q8IXJ6); experiment: Inhibition of human SIRT2 expressed in Escherichia coli at 50 uM after 1 hr by fluorescent biochemical assay; in short: as §1
# T2 sequence (whole entry): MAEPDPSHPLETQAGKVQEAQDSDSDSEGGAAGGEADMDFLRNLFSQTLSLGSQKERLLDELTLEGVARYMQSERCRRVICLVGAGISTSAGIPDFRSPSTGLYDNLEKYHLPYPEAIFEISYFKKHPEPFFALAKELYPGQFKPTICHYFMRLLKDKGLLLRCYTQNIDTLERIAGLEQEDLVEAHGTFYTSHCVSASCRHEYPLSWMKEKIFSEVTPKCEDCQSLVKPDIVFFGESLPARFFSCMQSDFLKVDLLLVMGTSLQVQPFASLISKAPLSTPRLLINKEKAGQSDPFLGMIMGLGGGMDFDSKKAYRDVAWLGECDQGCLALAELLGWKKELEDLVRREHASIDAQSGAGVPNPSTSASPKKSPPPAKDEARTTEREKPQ
# [4] = molecular target: T3, NAD-dependent protein deacetylase sirtuin-3, mitochondrial (Homo sapiens) (UniProt Q9NTG7); experiment: Inhibition of human SIRT3 expressed in Escherichia coli at 50 uM after 1 hr by fluorescent biochemical assay; in short: as §1
# T3 sequence (whole entry): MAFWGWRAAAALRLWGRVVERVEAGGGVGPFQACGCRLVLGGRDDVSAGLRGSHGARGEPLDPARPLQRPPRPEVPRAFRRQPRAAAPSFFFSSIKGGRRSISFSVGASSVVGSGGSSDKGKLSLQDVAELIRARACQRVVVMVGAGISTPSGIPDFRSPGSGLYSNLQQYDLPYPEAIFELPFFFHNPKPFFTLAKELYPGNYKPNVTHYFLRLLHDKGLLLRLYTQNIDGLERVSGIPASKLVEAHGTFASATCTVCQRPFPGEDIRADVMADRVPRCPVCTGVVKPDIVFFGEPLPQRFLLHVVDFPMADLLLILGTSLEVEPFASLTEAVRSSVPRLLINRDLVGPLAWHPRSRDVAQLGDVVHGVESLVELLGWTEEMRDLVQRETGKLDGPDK
# [5] = molecular target: T1, NAD-dependent protein deacetylase sirtuin-1 (Homo sapiens); experiment: Activation of human SIRT1 expressed in Escherichia coli after 1 hr by fluorescent biochemical assay; in short: as §1
# [6] = molecular target: T2, NAD-dependent protein deacetylase sirtuin-2 (Homo sapiens); experiment: Activation of human SIRT2 expressed in Escherichia coli at 1 to 50 uM after 1 hr by fluorescent biochemical assay; in short: as §1
# [7] = molecular target: T3, NAD-dependent protein deacetylase sirtuin-3, mitochondrial (Homo sapiens); experiment: Activation of human SIRT3 expressed in Escherichia coli after 1 hr by fluorescent biochemical assay; in short: as §1
# U-937 [8] = experiment: Cell cycle arrest in human U937 cells assessed as accumulation at G1/S phase at 50 uM after 30 hrs by FACS analysis; type: functional, cell-based
# In short: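 U937 cells given 50 μM for 30 h. 2.5 × 10^5 cells lysed in hypotonic buffer (0.1% Triton X-100, 0.1% sodium citrate, 50 μg/mL PI, RNase A) for 30 min in the dark, then DNA content measured by flow cytometry. Done in triplicate.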
# MCF7 [9] = experiment: Cell cycle arrest in human MCF7 cells assessed as accumulation at G1/S phase at 50 uM after 30 hrs by FACS analysis; type: functional, cell-based
# MCF7 [10] = experiment: Induction of apoptosis in human MCF7 cells assessed as caspase 3/7 activity at 50 uM after 30 hrs by FACS analysis; type: functional, cell-based
# U937 (Homo sapiens) = experiment: Induction of granulocyte differentiation in human U937 cells assessed as increase in phycoerythrine-conjugated CD11c expression at 50 uM after 30 hrs by propidium iodide staining-based FACS analysis
# C2C12 [11] = experiment: Increase in mitochondrial function in mouse C2C12 cells assessed as enhancement of mitochondrial density at 10 to 50 uM after 16 hrs by green FM dye straining-based fluorescence assay; type: functional, cell-based
# In short: (§2)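 C2C12 myoblasts (3000 cells/well) treated for 16 h (overnight), with DMSO as control. Cells then stained with MitoTracker Green FM (200 nM) and fluorescence intensity read after subtracting background from unstained wells.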
# [12] = molecular target: T4, Peroxisome proliferator-activated receptor gamma coactivator 1-alpha (Homo sapiens) (UniProt Q9UBK2); experiment: Stimulation of PGC1-alpha-mediated transcriptional activity of mTFA promoter in mouse C2C12 cells expressing NRF1 site after 16 hrs by luciferase reporter gene assay; type: cell-based
# T4 sequence (whole entry): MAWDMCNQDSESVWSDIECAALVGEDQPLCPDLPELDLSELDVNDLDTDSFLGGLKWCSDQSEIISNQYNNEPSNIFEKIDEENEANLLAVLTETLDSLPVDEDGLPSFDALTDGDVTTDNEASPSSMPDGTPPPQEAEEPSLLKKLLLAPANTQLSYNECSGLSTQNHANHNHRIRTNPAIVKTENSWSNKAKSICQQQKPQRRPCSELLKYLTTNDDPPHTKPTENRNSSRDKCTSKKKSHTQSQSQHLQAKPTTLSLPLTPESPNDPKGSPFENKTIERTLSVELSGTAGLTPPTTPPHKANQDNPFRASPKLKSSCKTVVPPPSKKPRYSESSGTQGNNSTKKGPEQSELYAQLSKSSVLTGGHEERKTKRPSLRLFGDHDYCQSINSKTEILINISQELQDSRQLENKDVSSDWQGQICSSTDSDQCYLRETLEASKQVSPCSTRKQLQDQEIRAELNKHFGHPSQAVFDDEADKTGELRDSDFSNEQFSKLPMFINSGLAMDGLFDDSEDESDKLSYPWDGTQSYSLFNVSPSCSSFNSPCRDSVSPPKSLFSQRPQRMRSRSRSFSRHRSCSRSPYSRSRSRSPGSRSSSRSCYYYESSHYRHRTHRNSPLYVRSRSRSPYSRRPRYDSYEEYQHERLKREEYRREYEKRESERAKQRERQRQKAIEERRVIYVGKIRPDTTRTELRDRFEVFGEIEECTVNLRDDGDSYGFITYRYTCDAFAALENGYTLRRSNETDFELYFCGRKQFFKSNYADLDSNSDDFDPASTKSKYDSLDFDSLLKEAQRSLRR
# In short: (§3)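 C2C12 myoblasts in DMEM with 10% heat-inactivated FCS were reverse-transfected (Lipofectamine) with a luciferase reporter carrying either the wild-type mTFA promoter or a mutant lacking the NRF1 site. Cells plated at 3000/well and treated for 16 h (overnight). Luciferase activity compared with DMSO-treated cells by Student's t-test.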
# C2C12 [13] = experiment: Stimulation of transcriptional activity of mTFA promoter in mouse C2C12 cells after 16 hrs by luciferase reporter gene assay; type: functional, cell-based; in short: as §3
# [14] = molecular target: T2, NAD-dependent protein deacetylase sirtuin-2 (Homo sapiens); experiment: Activation of human SIRT2 expressed in Escherichia coli after 1 hr by fluorescent biochemical assay; in short: as §1
# U-937 [15] = experiment: Induction of apoptosis in human U937 cells assessed as caspase 3/7 activity at 50 uM after 30 hrs by FACS analysis; type: functional
# In short: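 U937 cells given 50 μM for 30 h. Apoptosis measured as caspase 3-7 activity by FACS.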
# C2C12 [16] = experiment: Increase in mitochondrial function in mouse C2C12 cells assessed as enhancement of mitochondrial density at 50 uM after 16 hrs by green FM dye straining-based fluorescence assay; type: functional, cell-based; in short: as §2
# U-937 [17] = experiment: Induction of granulocyte differentiation in human U937 cells assessed as increase in phycoerythrine-conjugated CD11c expression at 50 uM after 30 hrs by propidium iodide staining-based FACS analysis; type: functional
# In short: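 U937 cells given 50 μM for 30 h, then stained with CD11c-PE (or PE-mouse IgG1 control) for 30 min at 4 °C in the dark. Cells were resuspended in PBS with PI (0.25 μg/mL) and analyzed by FACS, with PI-positive cells excluded. Readout: CD11c+/PI− cells.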
# MCF7 [18] = experiment: Induction of granulocyte differentiation in human MCF7 cells assessed as increase in phycoerythrine-conjugated CD11c expression at 50 uM after 30 hrs by propidium iodide staining-based FACS analysis; type: functional, cell-based
SMILES,inhibition [2],inhibition [3],Activity [4],Activity [5],EC150 [7],Activity [1],Activity (U-937 [8]),Activity (MCF7 [9]),Activity (MCF7 [10]),Activity (U937 (Homo sapiens)),Activity (U-937 [15]),further results
NC(=O)C1=CN(Cc2ccccc2)C=C(C(N)=O)C1c1ccccc1,inactive,inactive,inactive,Dose-dependent effect,> 50 µM,65%,Active,inactive,inactive,inactive,,Activity [6]: inactive
O=C(O)C1=CN(Cc2ccccc2)C=C(C(=O)O)C1c1ccccc1,inactive,inactive,inactive,Dose-dependent effect,50 µM,70%,Active,inactive,inactive,inactive,,EC150 [5]: 1 µM; EC150 [14]: 15 µM
O=C(O)C1=CN(c2ccccc2)C=C(C(=O)O)C1c1ccccc1,86.6%,,,,,,,,,,,
CCOC(=O)C1=CN(C2CC2)C=C(C(=O)OCC)C1c1ccccc1,,53.7%,,,,,,inactive,inactive,inactive,3%,
Oc1ccc(/C=C/c2cc(O)cc(O)c2)cc1 [RESVERATROL],,,,,,50%,,,,,,Activity (C2C12 [16]): Active
NC(=O)C1=CN(c2ccccc2)C=C(C(N)=O)C1c1ccccc1,89.1%,,,,,,,,,,,

# More lines, main results first:
inhibition [2],inhibition [3],Activity [4],Activity [5],EC150 [7],SMILES,Activity [1],Activity (U-937 [8]),Activity (MCF7 [9]),Activity (MCF7 [10]),Activity (U937 (Homo sapiens)),Activity (U-937 [15]),further results
inactive,inactive,inactive,Dose-dependent effect,50 µM,CCOC(=O)C1=CN(Cc2ccccc2)C=C(C(=O)OCC)C1c1ccccc1,,Active,inactive,inactive,inactive,,Activity (C2C12 [11]): Active; Activity [12]: Dose-dependent effect; Activity (C2C12 [13]): inactive; EC150 [5]: 1 µM; EC150 [14]: 25 µM
63.6%,51.3%,,,,CCOC(=O)C1=CN(c2ccccc2)C=C(C(=O)OCC)C1c1ccccc1,,,inactive,inactive,inactive,3%,
76.6%,49.6%,,,,CCOC(=O)C1=CN(CCc2ccccc2)C=C(C(=O)OCC)C1c1ccccc1,,,inactive,inactive,,3%,Activity (U-937 [17]): 12.3%; Activity (MCF7 [18]): inactive
